Screens as filed in PubChem BioAssay.
The full list was thinned out, with hits kept by preference.
VLA-4 inh – inhibition in a human VLA-4 binding assay | P13612 | inhibition, % (about 7 µM as worked out from the volumes in the protocol) | VLA-4 expressing cells, ligand binding flow cytometry | AID 2557 | hit rate 0.2% among 330,000; in the data active = inhibition above about 50%
Target sequence (P13612 whole entry, looked up): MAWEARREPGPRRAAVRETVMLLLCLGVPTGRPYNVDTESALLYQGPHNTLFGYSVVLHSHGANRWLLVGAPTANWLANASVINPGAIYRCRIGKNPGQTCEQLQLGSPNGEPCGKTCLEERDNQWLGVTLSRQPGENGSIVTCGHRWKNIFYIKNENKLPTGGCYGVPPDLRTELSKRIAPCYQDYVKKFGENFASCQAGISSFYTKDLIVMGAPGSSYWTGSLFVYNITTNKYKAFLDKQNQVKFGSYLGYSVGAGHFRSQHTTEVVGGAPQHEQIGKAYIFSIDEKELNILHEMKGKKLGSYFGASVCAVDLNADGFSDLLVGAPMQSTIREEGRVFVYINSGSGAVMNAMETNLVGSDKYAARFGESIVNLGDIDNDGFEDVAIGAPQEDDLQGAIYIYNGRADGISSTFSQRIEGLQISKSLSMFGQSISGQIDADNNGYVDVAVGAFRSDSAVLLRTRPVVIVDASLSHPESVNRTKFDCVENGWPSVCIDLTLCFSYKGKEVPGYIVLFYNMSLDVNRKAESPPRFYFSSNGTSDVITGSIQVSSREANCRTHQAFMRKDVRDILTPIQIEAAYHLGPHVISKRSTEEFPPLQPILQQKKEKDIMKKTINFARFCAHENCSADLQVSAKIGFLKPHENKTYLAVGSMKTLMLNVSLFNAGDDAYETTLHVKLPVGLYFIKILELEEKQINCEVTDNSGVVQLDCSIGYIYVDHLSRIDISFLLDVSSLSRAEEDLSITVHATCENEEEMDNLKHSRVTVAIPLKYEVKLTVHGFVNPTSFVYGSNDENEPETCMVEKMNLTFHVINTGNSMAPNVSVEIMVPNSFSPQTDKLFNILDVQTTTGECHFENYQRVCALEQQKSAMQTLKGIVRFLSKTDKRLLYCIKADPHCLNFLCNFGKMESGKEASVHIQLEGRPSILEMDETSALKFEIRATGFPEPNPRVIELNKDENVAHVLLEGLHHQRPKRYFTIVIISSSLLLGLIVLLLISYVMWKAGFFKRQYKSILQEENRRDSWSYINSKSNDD
CHOP inh – CHOP inhibition in unfolded protein response; CHO-K1 CHOP-promoter luciferase, tunicamycin-induced, 15-18 h; inhibition, % at 10 µM; hit rate 3.8% among 220,000; AID 2732;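 active = compounds that reduced the stress-induced luciferase reporter signal by more than about 70% of percent inhibition, limit read from the data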;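 also: 0% = tunicamycin plus vehicle and 100% = wells without tunicamycin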
UPR CHOP act – apoptotic UPR (CHOP) activation; CHO-CHOP luciferase reporter, luminescence; percent of tunicamycin response over DMSO baseline; activation, % at 10 µM; hit rate 0.34% among 330,000;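 active = at 10 µM dose, activation of 40% or more, normalized to positive control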;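 also: 100% = tunicamycin at 10 µg/mL and 0% = DMSO alone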
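System: CHO-CHOP luciferase reporter cell line; amount: 500 cells/well; buffer or medium: F12 medium containing 10% fetal bovine serum; incubation: 6 h compound exposure at 37 °C after overnight seeding; measured by: luciferase luminescence after 10 min with Steady-Glo reagent; evaluation: % reporter activation, DMSO baseline versus tunicamycin full activation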
Beta2AR agonist – human beta-2 adrenergic receptor agonism by FAP; P07550; hit rate 0.43% among 340,000; AID 504454; response, % (concentration not given with the values); Am2.2-beta2AR cells, FAP receptor internalization, flow cytometry;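 active = response above a set limit, near 3 SD of response in nonfluorescent compounds, cut at about 42% in these data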
UPR XBP1 act – activators of adaptive arm of unfolded protein response (XBP1); CHO-XBP1 luciferase reporter, IRE1-XBP1 UPR activation, luminescence; percent of tunicamycin response, DMSO as zero; activation, % at 20 µM; hit rate 0.33% among 330,000; AID 463104;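 active = versus positive control, 20 µM dose yields 30% or more activation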;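 also: 100% = tunicamycin at 10 µg/mL and 0% = DMSO only wells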
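Assay system: CHO-XBP1 luciferase reporter cells; Schedule: 6 h treatment, 37 °C; Detection: glow luminescence from Steady-Glo reagent; Benchmarks: high control tunicamycin 10 µg/mL final, low control DMSO vehicle only.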
VLA-4 mod pick – confirmation of allosteric modulators of human VLA-4 integrin | inhibition, % at 6.7 µM | U937 cells, HUTS-21 LIBS mAb binding, flow cytometry; LDV ligand present at threefold Kd | hit rate 2% among 1,300 | shares compounds with VLA-4 inh; in the data active = inhibition above about 40%;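 also: 0% = ligand without compound and 100% = no ligand background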
* = called active by the depositor; · = no result given.

SMILES	VLA-4 inh	CHOP inh	UPR CHOP act	Beta2AR agonist	UPR XBP1 act	VLA-4 mod pick
Clc1ccc(CSc2nncn2-c2ccccn2)cc1	60*	5	2	-8	1	2
O=C(Cn1c(C(=O)c2ccccc2)nc2ccccc21)c1ccc(Cl)cc1	·	·	·	-3	·	·
CCN(CC)CCNc1nc2nonc2nc1NCCN(CC)CC	0	-9	-1	4	1	·
O=C(Nc1ccccc1)Nc1ccncc1	62*	-12	-1	-4	0	-10
Cc1c(NC(=O)c2cc3ccccc3c(=O)s2)c(=O)n(-c2ccccc2)n1C	53*	11	3	5	0	6
CN1CCN(/C=N/c2c(C#N)cnn2C)CC1	33	-31	-2	2	-1	·
Cc1cccc(CNc2ccc(S(=O)(=O)N3CCCCC3)cc2)c1	10	·	-2	-2	-3	·
C=CCn1c(O)c(C2=c3ccccc3=NC2=O)c2ccccc21	51*	·	-11	-2	-13	0
Cc1cc(-c2nnc(SCC(=O)Nc3ccc(F)cc3F)n2N)n[nH]1	50*	·	1	0	2	8
O=C(Nc1nnc(-c2ccc(Cl)cc2)o1)Nc1ccccc1Cl	4	45	3	2	0	·
CN(CC(=O)Nc1ccc(F)cc1)C(=O)COC(=O)CCN1C(=O)C2CC=CCC2C1=O (stereo unspecified)	0	·	1	-3	0	·
c1ccc(-c2nnc(CN3CCCCC3)o2)cc1	45	·	1	-1	1	-12
O=C(CCc1nc2ccccc2s1)OCC(=O)c1ccccc1	42	-14	2	11	23	-12
Cc1ccc(C)c(NC(=O)CN(C)C(=O)[C@@H](NC(N)=O)C(C)C)c1	18	7	-2	-4	-3	·
Cn1c(SSc2ccc(-c3cccnc3)n2C)ccc1-c1cccnc1	·	·	·	6	·	·
Cc1c(NC(=O)c2c(F)c(F)c(F)c(F)c2F)c(=O)n(-c2ccccc2)n1C	4	13	-1	6	0	0
CCCNC(=O)c1ccccc1NC(=O)COc1ccc(OC)cc1	·	26	0	9	0	-9
O=C(OCc1c(F)cccc1Cl)c1cccnc1Cl	51*	·	2	-1	-1	4
Cc1ccc(OCCNC(=O)c2ccccc2OCc2c(C)noc2C)cc1	·	·	1	4	-1	·
COc1ccc(/C=N/NC(=O)CCc2n[nH]c(=O)[nH]c2=O)cc1O	45	-11	0	-3	-3	2
Brc1ccc(NCc2cccc3ccccc23)nc1	-35	87*	-2	2	5	·
Cc1ccc(-c2nn3c(-c4ccco4)nnc3c3ccccc23)cc1S(=O)(=O)NCC1CCCO1 (stereo unspecified)	39	4	4	5	11	3
COc1ccc(N2C(=O)CC(N(Cc3ccc(S(N)(=O)=O)cc3)C(C)=O)C2=O)cc1 (stereo unspecified)	14	-2	-1	-3	-3	1
Brc1c(C[n+]2ccccc2)nc2ccccn12	1	-10	1	-3	-3	·
CCCN1CCN(C(=O)Cn2nc(CC)n3c(cc4sccc43)c2=O)CC1	-10	·	0	-15	0	·
SMILES	VLA-4 inh	CHOP inh	UPR CHOP act	Beta2AR agonist	UPR XBP1 act	VLA-4 mod pick
Cc1cc(Oc2ccccc2)nc(SCC(=O)Nc2ccccc2)n1	70*	16	-1	-2	0	6
Cc1ccc(C(C)C)c(OCC(=O)NN=C2CCCC(=O)C2)c1	-6	·	-1	5	2	·
Nc1nc(Nc2ccccc2)nc2c1ncn2[C@@H]1O[C@H](CO)[C@@H](O)[C@H]1O	56*	·	-1	6	-3	14
c1ccc(-c2ncnc3cc4n(c23)CCC4)cc1	61*	25	-1	0	3	-1
COc1ccc(N(CC(=O)Nc2ccc(F)c(F)c2)S(=O)(=O)c2c(C)n[nH]c2C)cc1	4	·	3	-5	-4	0
Cc1cc(C(=O)OCC(=O)N2CCN(C(=O)c3ccco3)CC2)c(C)n1-c1ccc(F)cc1	5	53	0	-6	1	·
CC(C)(C)N(Cc1ccccc1)C(=O)COC(=O)CN1C(=O)NC2(CCCC2)C1=O	3	·	0	0	-8	·
CC(C)c1ccc(NC(=O)C(c2ccccc2)N2CC(=O)Nc3ccccc32)cc1 (stereo unspecified)	72*	-5	4	1	-1	3
Cc1ccc(S(=O)(=O)N2[C@@H](c3ccc(C(C)(C)C)cc3)C(C(=O)O)=CC[C@H]2c2ccc(Cl)cc2)cc1	23	·	5	4	4	·
Cc1ccc(N=CC2=C(O)CC(c3ccco3)CC2=O)cc1 (stereo unspecified)	4	42	2	-4	3	·
COc1cccc(-n2c(Cc3cc(=O)[nH]c(=O)[nH]3)nnc2SCC(=O)N2CCCCCC2)c1	-5	45	-2	-3	0	9
CCCCC[C@H]1CN(Cc2ccccc2)C(=O)[C@@H]1CC(=O)NCc1ccccc1	-13	·	1	-4	-1	·
CCOC(=O)c1c(C)[nH]c(C(=O)COC(=O)C2CC2C)c1C (stereo unspecified)	-1	-12	3	0	-2	-2
N#Cc1c(-c2c(Cl)cccc2Cl)noc1/C=C/Nc1ccc(C(=O)O)cc1	42	-1	0	-2	1	-2
Cc1ccc(SCc2nc(N)nc(Nc3ccccc3C)n2)cc1C	54*	31	-2	-4	1	-6
Cc1cccc(NC(=O)CCC(=O)c2cccs2)n1	-3	·	3	-3	0	·
CC(C)(C)[C@@H]1C=C(C(=O)O)[C@H](c2ccc(Cl)cc2)N1S(=O)(=O)c1ccccc1	26	·	0	5	-1	0
COc1ccc(N2CCN(C(=O)c3ccc4ccccc4n3)CC2)cc1	41	3	-1	2	-2	7
COC(=O)N/N=C\c1c(C)[nH]n(-c2ccccc2)c1=O	-1	60	6	6	0	·
Cc1cc(C)c(N(C(=O)Cn2nnc3ccccc32)C(C(=O)NC(C)(C)C)c2ccsc2)c(C)c1 (stereo unspecified)	13	49	-1	13	-5	·
CCOc1ccc(CNC(=O)CCCC(=O)n2ncc3cc(C)ccc32)cc1	59*	·	0	-14	4	5
O=C1NC(=O)/C(=C/c2cccc(O)c2)N1	47	2	·	-1	·	-3
NC(N)=N/N=C/c1ccccc1	5	3	0	-14	-3	·
CN1CCc2nc(SCC(=O)Nc3ccc(Cl)cc3)c(C#N)cc2C1	106*	18	1	4	0	-3
COc1ccc([C@H]2C(C(=O)O)=C[C@@H](C(C)(C)C)N2S(=O)(=O)c2ccc(C)cc2)cc1OC	40	·	2	7	-2	1
